Data reported in ChEMBL document CHEMBL2146394, “Design and synthesis of pyrrolo[3,2-d]pyrimidine HER2/EGFR dual inhibitors: improvement of the physicochemical and pharmacokinetic profiles for potent in vivo anti-tumor efficacy” (Bioorg Med Chem, 2012).

Legend:
BT-474 [1] = experiment: Growth inhibition of HER2 over-expressing human BT474 cells after 5 days; format: functional; conditions: BT-474, 120 h
How it was run: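 BT-474 cells kept in RPMI 1640 with 10% heat-inactivated FBS. Seeded at 3×10⁴ cells/well and allowed to attach overnight. Treated continuously with compound for 5 days. Live cells counted with a particle analyzer; GI₅₀ derived.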

[2] = target: Epidermal growth factor receptor (Homo sapiens, UniProt P00533); experiment: Inhibition of human N-terminal DYKDDDD tagged EGFR cytoplasmic domain amino acid 669 to 1210 expressed in baculovirus after 5 mins by scintillation counter
[3] = Apparent permeability across apical to basolateral side in human Caco2 cells at 10 umol/L; format: ADME, cell-based; conditions: Caco-2
How it was run: (§1)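 Confluent Caco-2 monolayers on collagen-coated polycarbonate Transwell membranes. HBSS with 10 mmol/L HEPES, 15 mmol/L glucose and 1% BSA, pH 7.3–7.5. Compound dosed at 10 µmol/L apically (A→B) or basolaterally (B→A), 37 °C, 5% CO₂. Receivers sampled at 1 and 2 h; LC/MS/MS. Papp from receiver concentration slope; duplicates.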

[4] = target: Receptor tyrosine-protein kinase erbB-2 (Homo sapiens, UniProt P04626); experiment: Inhibition of human N-terminal DYKDDDD tagged HER2 cytoplasmic domain amino acid 676 to 1255 expressed in baculovirus after 5 mins by scintillation counter
How it was run: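 FLAG-purified HER2 cytoplasmic domain in 50 mmol/L Tris-HCl pH 7.5, 5 mmol/L MnCl₂, 0.01% Tween-20, 2 mmol/L DTT, with poly-Glu-Tyr (4:1) and [γ-³²P]ATP. Compound and enzyme preincubated 5 min at room temperature; reaction started with ATP, 10 min at room temperature. Stopped with 10% TCA, filter-harvested, washed with 3% phosphoric acid, scintillation counted.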

[5] = Metabolic stability in human hepatic microsomes at 1 umol/L after 20 mins; format: ADME; conditions: liver microsomes, read-out: Stability
How it was run: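 Human liver microsomes (0.2 mg/mL protein) with 1 µmol/L compound in 50 mmol/L phosphate pH 7.4 plus an NADPH-generating system (glucose-6-phosphate, β-NADP⁺, G6PDH, MgCl₂). Incubated at 37 °C for 0 and 20 min, stopped with acetonitrile, duplicates. Remaining compound measured by HPLC with photodiode array detection.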

[6] = Apparent permeability across basolateral to apical side in human Caco2 cells at 10 umol/L; format: ADME, cell-based; conditions: Caco-2; how it was run: as §1
[7] = Antitumor activity against human 4-1ST cells xenografted in F344/N jcl-rnu rat at 12.5 mg/kg, po bid administered 14 days measured on day 31 relative to control; format: functional
How it was run: (§2)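 4-1ST human gastric tumour tissue from donor animals minced and implanted subcutaneously in nude mice or nude rats. Tumours of 200–300 mm³ used. Compounds in 0.5% (w/v) methylcellulose given orally twice daily at 10 mL/kg for 14 days; control got vehicle. Doses expressed as salt-free. Caliper volume (a×b²/2) measured blind 2–3 times weekly. T/C (%) versus control; five mice or eight rats per group.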

[8] = Antitumor activity against human 4-1ST cells xenografted in BALB/c nu/nu mouse at 50 mg/kg, po bid administered 14 days measured on day 31 relative to control; format: functional; how it was run: as §2
[9] = Antitumor activity against human 4-1ST cells xenografted in F344/N jcl-rnu rat at 25 mg/kg, po bid administered 14 days measured on day 31 relative to control; format: functional; how it was run: as §2
[10] = Antitumor activity against human 4-1ST cells xenografted in BALB/c nu/nu mouse at 100 mg/kg, po bid administered 14 days measured on day 31 relative to control; format: functional; how it was run: as §2
BT-474 [11] = experiment: Antitumor activity against human BT474 cells xenografted in BALB/c nu/nu mouse at 100 mg/kg, po bid administered 14 days measured on day 31 relative to control; format: functional
How it was run: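 BT-474 xenografts: 1×10⁷ cells in Matrigel implanted subcutaneously into the right flank of female BALB/c nu/nu mice. Estradiol dipropionate 0.25 mg given intramuscularly on days 0 and 7. Tumours of 200–300 mm³ used. Dosing 100 mg/kg orally bid in 0.5% methylcellulose for 14 days. Volume a×b²/2 by calipers. T/C (%) compared at day 31.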

[12] = Metabolic stability in mouse hepatic microsomes at 1 umol/L after 20 mins; format: ADME; conditions: liver microsomes, read-out: Stability

Chain of Receptor tyrosine-protein kinase erbB-2 (P04626 whole entry, the tested form may be a part): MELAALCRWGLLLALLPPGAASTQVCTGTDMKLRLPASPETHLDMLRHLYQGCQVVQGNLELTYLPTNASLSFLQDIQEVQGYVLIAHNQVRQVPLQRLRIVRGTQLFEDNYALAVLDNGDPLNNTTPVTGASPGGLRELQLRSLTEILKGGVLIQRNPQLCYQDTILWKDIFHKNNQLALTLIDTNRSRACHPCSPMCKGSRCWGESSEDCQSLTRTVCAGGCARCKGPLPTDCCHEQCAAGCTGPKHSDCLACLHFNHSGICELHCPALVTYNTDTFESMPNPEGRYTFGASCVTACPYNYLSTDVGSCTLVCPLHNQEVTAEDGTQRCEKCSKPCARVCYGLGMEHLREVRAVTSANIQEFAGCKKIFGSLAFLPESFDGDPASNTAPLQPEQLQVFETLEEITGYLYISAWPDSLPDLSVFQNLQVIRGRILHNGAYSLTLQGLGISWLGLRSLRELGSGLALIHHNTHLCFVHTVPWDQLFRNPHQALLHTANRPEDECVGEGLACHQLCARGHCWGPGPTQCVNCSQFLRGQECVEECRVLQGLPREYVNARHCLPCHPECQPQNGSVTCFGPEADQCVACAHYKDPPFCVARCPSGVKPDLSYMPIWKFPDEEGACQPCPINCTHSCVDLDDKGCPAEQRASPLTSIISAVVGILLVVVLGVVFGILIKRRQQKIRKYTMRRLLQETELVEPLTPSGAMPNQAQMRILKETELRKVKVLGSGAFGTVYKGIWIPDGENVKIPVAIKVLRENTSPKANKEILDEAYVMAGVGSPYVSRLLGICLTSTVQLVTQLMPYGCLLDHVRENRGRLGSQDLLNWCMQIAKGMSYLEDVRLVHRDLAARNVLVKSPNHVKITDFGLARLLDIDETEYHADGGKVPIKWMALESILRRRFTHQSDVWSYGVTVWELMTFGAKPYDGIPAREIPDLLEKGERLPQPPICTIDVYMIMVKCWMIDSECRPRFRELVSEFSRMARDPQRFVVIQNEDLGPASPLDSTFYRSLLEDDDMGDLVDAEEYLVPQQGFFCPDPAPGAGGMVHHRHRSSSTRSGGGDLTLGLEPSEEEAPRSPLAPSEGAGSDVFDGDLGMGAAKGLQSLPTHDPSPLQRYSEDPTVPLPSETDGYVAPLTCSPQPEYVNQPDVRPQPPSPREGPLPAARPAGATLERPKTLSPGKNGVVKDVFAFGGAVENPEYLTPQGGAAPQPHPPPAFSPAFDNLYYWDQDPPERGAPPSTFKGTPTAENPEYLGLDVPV
Chain of Epidermal growth factor receptor (P00533 whole entry, the tested form may be a part): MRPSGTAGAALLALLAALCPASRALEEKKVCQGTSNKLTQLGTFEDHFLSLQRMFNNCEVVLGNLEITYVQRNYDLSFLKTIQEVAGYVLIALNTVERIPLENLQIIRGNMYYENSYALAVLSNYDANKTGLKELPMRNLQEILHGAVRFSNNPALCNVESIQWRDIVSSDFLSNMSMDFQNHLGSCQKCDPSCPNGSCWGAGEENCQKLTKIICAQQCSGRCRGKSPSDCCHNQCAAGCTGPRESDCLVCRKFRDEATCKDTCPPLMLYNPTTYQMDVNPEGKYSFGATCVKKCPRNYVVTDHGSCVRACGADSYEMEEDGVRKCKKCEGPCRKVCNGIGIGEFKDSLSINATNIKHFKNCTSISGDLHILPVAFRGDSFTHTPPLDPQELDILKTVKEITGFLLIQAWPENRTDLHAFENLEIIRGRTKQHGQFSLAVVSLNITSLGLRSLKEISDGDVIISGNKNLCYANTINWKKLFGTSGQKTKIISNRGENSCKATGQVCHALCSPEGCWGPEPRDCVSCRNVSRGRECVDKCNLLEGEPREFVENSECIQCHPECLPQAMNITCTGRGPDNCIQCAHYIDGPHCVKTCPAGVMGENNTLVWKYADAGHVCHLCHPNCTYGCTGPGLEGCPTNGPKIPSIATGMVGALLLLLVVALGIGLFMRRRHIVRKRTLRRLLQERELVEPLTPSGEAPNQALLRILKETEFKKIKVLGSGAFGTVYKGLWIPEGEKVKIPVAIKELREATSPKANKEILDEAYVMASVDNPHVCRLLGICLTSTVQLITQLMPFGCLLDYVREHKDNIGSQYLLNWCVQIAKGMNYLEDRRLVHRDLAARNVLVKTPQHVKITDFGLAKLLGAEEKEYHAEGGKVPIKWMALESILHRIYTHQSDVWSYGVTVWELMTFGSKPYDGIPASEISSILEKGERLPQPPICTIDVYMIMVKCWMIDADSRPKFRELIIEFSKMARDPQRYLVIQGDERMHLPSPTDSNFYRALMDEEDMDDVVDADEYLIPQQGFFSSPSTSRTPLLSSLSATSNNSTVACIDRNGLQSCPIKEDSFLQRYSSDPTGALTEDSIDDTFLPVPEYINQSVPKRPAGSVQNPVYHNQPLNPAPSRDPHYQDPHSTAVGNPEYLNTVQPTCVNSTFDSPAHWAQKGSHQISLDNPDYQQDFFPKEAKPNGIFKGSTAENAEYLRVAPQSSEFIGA

Compound | GI50 (BT-474 [1]) [nM] | IC50 [2] [nM] | Papp A→B at 10 µM [3] [×10⁻⁶ cm/s] | IC50 [4] [nM] | microsomal CLint at 1 µM [5] [µL/min/mg] | Papp B→A at 10 µM [6] [×10⁻⁶ cm/s] | microsomal CLint at 1 µM [12] [µL/min/mg] | T/C [7] [%] | T/C [8] [%] | T/C [9] [%] | T/C [10] [%] | T/C (BT-474 [11]) [%]
CS(=O)(=O)CC(=O)NCCn1ccc2ncnc(Nc3ccc(Oc4cccc(Cl)c4)c(Cl)c3)c21 | 3.9 | 6.7 | 0.67 | 2.9 | 11 | 6.79 | – | – | – | – | – | –
CC(C)(O)CC(=O)NCCn1ccc2ncnc(Nc3ccc(Oc4cccc(C(F)(F)F)c4)c(Cl)c3)c21 [TAK-285] | – | – | 5.05 | – | – | 6.87 | – | 14 | 44 | -12 | 11 | 29
CC(C)(C(=O)NCCn1ccc2ncnc(Nc3ccc(Oc4cccc(Cl)c4)c(Cl)c3)c21)S(C)(=O)=O | 56 | – | 2.85 | – | 21 | 7.69 | – | – | – | – | – | 24

Further lines, with some results ahead:

GI50 (BT-474 [1]) [nM] | IC50 [2] [nM] | Papp A→B at 10 µM [3] [×10⁻⁶ cm/s] | IC50 [4] [nM] | microsomal CLint at 1 µM [5] [µL/min/mg] | Papp B→A at 10 µM [6] [×10⁻⁶ cm/s] | microsomal CLint at 1 µM [12] [µL/min/mg] | Compound | T/C [7] [%] | T/C [8] [%] | T/C [9] [%] | T/C [10] [%] | T/C (BT-474 [11]) [%]
55 | 47 | 2.87 | 17 | 38 | 4.26 | 23 | CC(C)(C(=O)NCCn1ccc2ncnc(Nc3ccc(Oc4cccc(C(F)(F)F)c4)c(Cl)c3)c21)S(C)(=O)=O | – | – | – | – | 43
36 | 56 | – | 14 | 45 | – | 31 | CC(C)(C)S(=O)(=O)CC(=O)NCCn1ccc2ncnc(Nc3ccc(Oc4cccc(C(F)(F)F)c4)c(Cl)c3)c21 | – | – | – | – | –
